The values that follow come from ChEMBL document CHEMBL1123389, “3-Hydroxy-3-methylglutaryl-coenzyme A reductase inhibitors. 2. Structural modification of 7-(substituted aryl)-3,5-dihydroxy-6-heptenoic acids and their lactone derivatives” (J Med Chem, 1986).

The target of experiment [1] is T1, 3-hydroxy-3-methylglutaryl-coenzyme A reductase (Rattus norvegicus, UniProt P51639).
T1 sequence (P51639 whole entry): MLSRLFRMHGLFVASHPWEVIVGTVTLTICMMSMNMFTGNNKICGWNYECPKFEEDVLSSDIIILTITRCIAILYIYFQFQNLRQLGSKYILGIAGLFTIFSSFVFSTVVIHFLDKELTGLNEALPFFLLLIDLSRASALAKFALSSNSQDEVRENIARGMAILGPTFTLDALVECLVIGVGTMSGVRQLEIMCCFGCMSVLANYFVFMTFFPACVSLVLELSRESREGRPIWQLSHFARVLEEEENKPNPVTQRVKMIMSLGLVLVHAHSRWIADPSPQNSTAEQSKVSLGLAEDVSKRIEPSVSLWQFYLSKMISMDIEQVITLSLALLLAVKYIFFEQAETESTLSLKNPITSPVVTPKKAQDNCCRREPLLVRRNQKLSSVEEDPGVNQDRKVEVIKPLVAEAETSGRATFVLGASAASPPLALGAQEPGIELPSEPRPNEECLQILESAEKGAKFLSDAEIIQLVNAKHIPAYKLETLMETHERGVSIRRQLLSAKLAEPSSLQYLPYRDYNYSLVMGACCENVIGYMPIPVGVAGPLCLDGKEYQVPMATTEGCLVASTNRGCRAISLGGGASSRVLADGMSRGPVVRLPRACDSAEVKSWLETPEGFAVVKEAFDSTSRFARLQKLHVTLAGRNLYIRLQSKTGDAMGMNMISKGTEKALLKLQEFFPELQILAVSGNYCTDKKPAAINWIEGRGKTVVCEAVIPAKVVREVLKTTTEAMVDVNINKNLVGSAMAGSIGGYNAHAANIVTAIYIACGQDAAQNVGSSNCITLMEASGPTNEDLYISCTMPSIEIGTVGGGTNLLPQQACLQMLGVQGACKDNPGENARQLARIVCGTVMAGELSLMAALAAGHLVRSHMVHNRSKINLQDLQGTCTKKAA
Briefly: Inhibition of solubilized, partially purified rat liver HMG-CoA reductase. The essentials: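 Enzyme solubilized from fresh microsomes and purified through the second ammonium sulfate precipitation. It was diluted in 100 mM phosphate, pH 7.2, to give 50 000–60 000 dpm per 100 μL in control. Assay mix (0.8 mL): phosphate pH 7.2 100 mM, MgCl2 3 mM, NADP 3 mM, glucose 6-phosphate 10 mM, G6PDH 3 units, glutathione 50 mM, [14C]HMG-CoA 0.2 mM. Compounds were added as dihydroxy acid Na salts at multiple concentrations. Incubation ran 40 min at 37 °C, stopped with HCl, then lactonized. [14C]mevalonolactone was separated on Bio-Rex 5 and counted. IC50 came from a least-squares line of % inhibition vs concentration.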

Experiment [2] has as its target T2, 3-hydroxy-3-methylglutaryl-coenzyme A reductase (Rattus norvegicus) (UniProt P51639).
T2 sequence (whole entry): T1 sequence (P51639 whole entry)
Nature of the experiment: Relative potency to inhibit solubilized, partially purified rat liver HMG-CoA reductase compared with that of compactin.

Broadly, the IC50 is the concentration at which inhibition is half-maximal. A high value points to weaker potency in that assay. In experiment [1], `O=C1C[C@H](O)C[C@@H](/C=C/c2c(Cl)cc(Cl)cc2OCc2cccc(F)c2)O1` gave an IC50 of 0.58 µM. This molecule returned a Relative potency in experiment [2] of 3.4.

As for `O=C1C[C@H](O)C[C@@H](/C=C/c2c(Cl)cc(Cl)cc2OCc2ccc(Cl)cc2)O1`, the half-inhibitory concentration (IC50) in experiment [1] was 2.5 µM. In experiment [2], this molecule registered a Relative potency of 1.7.

Consider `O=C1C[C@H](O)C[C@@H](/C=C/c2c(Cl)cc(Cl)cc2OCc2ccncc2)O1`, for which the IC50 in experiment [1] stood at 3.7 µM. The same molecule had a Relative potency in experiment [2] of 0.6.

`O=C1C[C@H](O)C[C@@H](/C=C/c2ccc(OCc3ccc(F)cc3)c(Cl)c2Cl)O1`: in experiment [1], the IC50 was 17 µM. Further, the Relative potency in experiment [2] stood at 0.12.

In experiment [1], `C=CCOc1cc(Cl)cc(Cl)c1/C=C/[C@@H]1C[C@@H](O)CC(=O)O1` showed an IC50 of 0.76 µM. In experiment [2], this molecule displayed a Relative potency of 3.2.

As for `O=C1C[C@H](O)C[C@@H](/C=C/c2c(Cl)cc(Cl)cc2OCc2cccnc2)O1`, the IC50 in experiment [1] turned out to be 3.4 µM. The Relative potency in experiment [2] amounted to 0.6.

For the molecule `O=C1C[C@H](O)C[C@@H](/C=C/c2cccc(Cl)c2Cl)O1`, in experiment [1], the IC50 was 64.4 µM. Also, in experiment [2], the Relative potency came out at 0.017.

`O=C1C[C@H](O)CC(CCc2c(Cl)cc(Cl)cc2OCc2cccc(F)c2)O1` (stereo partly specified) registered an IC50 in experiment [1] of 0.21 µM. The molecule also had a Relative potency in experiment [2] of 8.
